Data taken from ChEMBL document CHEMBL1687687, “Identification of a New Series of STAT3 Inhibitors by Virtual Screening” (ACS Med Chem Lett, 2010).
pIC50: −log10 of the molar value. Active and inactive are the calls of the source. The rule behind the calls is not given here.

Legend:
[1] = biological target: T1, Signal transducer and activator of transcription 3 (Homo sapiens, UniProt P40763); assay: Inhibition of STAT3 transcriptional activity in human HeLa cells at 100 uM by luciferase reporter gene assay; assay type: cell-based
T1 sequence (P40763 whole entry): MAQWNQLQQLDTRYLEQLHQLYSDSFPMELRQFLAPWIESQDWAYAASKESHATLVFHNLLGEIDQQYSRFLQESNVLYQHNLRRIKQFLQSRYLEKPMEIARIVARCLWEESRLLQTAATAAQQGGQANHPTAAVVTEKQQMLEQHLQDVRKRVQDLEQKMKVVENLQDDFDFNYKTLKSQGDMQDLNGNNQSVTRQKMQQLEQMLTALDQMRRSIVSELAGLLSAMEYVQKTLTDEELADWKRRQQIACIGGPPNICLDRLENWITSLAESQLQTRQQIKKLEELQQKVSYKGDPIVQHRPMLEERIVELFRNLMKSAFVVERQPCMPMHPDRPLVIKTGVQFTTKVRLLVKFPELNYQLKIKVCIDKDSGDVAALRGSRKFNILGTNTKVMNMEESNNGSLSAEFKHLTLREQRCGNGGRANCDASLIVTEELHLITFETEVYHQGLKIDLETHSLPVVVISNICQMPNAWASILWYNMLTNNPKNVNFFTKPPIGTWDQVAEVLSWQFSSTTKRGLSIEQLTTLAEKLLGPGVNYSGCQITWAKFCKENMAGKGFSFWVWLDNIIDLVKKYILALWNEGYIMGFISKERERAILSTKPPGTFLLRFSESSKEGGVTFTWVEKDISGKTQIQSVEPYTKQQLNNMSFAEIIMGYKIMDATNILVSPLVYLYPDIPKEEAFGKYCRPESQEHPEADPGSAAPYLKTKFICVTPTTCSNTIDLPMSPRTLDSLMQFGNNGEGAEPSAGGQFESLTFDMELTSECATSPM
Procedure, shortened: (§1)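 STAT3-dependent luciferase reporter gene assay in HeLa cells. Activity is reported as percent inhibition at a single 100 μM concentration, or as an IC50.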

[2] = biological target: T1, Signal transducer and activator of transcription 3; assay: Inhibition of STAT3 transcriptional activity in human HeLa cells by luciferase reporter gene assay; assay type: cell-based; procedure, shortened: as §1
[3] = biological target: T1, Signal transducer and activator of transcription 3; assay: Inhibition of STAT3 dimerization transfected in HEK293 cells at 50 uM after 24 hrs followed by 1 hr stimulation with 50 ng/ml IL-6 by FRET assay; assay type: cell-based
Procedure, shortened: (§2)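 Cell-based FRET dimerization read-out in HEK293 cells co-expressing STAT3-CFP and STAT3-YFP. Cells were pretreated with compound before IL-6 stimulation, and the FRET signal from the STAT3–STAT3 interaction was measured. Values are given as percent inhibition of the signal.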

[4] = biological target: T1, Signal transducer and activator of transcription 3; assay: Inhibition of STAT3 dimerization transfected in HEK293 cells at 100 uM after 24 hrs followed by 1 hr stimulation with 50 ng/ml IL-6 by FRET assay; assay type: cell-based; settings: 10 uM, in the assay text read “at 10 uM” for “at 100 uM”; procedure, shortened: as §2
[5] = biological target: T1, Signal transducer and activator of transcription 3; assay: Inhibition of STAT3 in human MDA-MB-468 cells assessed as reduction in c-myc expression at 10 uM by Western blotting; assay type: cell-based
Procedure, shortened: (§3)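 MDA-MB-468 breast cancer cells were treated with compound at a series of concentrations. Cell lysates were analysed by Western blotting for c-myc, cyclin D1 and survivin, with STAT3 Tyr705 phosphorylation probed alongside.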

[6] = Plasma concentration in CD1(ICR) mouse at 160 mg/kg, po after 8 hrs by LC-MS analysis; assay type: ADME, organism-based; set-up: dose 160 mg/kg, route oral
[7] = biological target: T1, Signal transducer and activator of transcription 3; assay: Inhibition of STAT3 in IL-6 stimulated human MDA-MB-468 cells assessed as reduction in amplification of c-myc promoter by CHIP assay; assay type: cell-based
Procedure, shortened: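 Chromatin immunoprecipitation in compound-treated MDA-MB-468 breast cancer cells. STAT3 occupancy of the c-myc promoter was judged by amplification of the c-myc promoter from the immunoprecipitate.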

[8] = biological target: T1, Signal transducer and activator of transcription 3; assay: Inhibition of STAT3 DNA binding activity in IL-6 stimulated human MDA-MB-468 cells at 50 uM by transcription factor ELISA; assay type: cell-based
[9] = biological target: T2, Signal transducer and activator of transcription 1-alpha/beta (Homo sapiens) (UniProt P42224); assay: Inhibition of STAT1 DNA binding activity in IL-6 stimulated human MDA-MB-468 cells at 50 uM by transcription factor ELISA; assay type: cell-based
T2 sequence (whole entry): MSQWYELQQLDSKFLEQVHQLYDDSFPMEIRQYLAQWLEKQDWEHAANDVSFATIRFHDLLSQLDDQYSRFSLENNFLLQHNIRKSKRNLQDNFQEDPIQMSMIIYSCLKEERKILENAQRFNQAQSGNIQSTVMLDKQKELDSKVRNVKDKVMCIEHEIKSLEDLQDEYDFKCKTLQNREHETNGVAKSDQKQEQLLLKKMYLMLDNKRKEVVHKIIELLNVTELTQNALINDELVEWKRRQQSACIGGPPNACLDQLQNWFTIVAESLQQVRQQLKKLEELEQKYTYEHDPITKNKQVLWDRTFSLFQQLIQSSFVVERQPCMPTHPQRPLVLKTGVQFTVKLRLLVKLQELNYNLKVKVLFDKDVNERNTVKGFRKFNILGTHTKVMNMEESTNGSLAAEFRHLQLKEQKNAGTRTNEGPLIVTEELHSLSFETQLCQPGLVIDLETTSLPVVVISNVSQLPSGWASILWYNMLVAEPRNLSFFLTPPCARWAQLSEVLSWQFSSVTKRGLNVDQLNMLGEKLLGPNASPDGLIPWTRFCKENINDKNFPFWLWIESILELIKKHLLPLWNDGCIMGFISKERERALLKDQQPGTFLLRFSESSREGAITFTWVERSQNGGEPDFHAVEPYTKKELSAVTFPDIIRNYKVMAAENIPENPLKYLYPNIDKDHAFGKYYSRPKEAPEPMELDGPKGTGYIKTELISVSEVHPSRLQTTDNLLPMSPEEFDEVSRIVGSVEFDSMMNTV

[10] = biological target: T1, Signal transducer and activator of transcription 3; assay: Inhibition of STAT3 in human MDA-MB-468 cells assessed as reduction in survivin expression at 10 uM by Western blotting; assay type: cell-based; procedure, shortened: as §3
[11] = biological target: T1, Signal transducer and activator of transcription 3; assay: Inhibition of STAT3 in human MDA-MB-468 cells assessed as reduction in c-myc expression at 50 uM by Western blotting; assay type: cell-based; procedure, shortened: as §3
[12] = biological target: T1, Signal transducer and activator of transcription 3; assay: Inhibition of STAT3 in human MDA-MB-468 cells assessed as reduction in cyclin D1 expression at 20 uM by Western blotting; assay type: cell-based; procedure, shortened: as §3
[13] = biological target: T1, Signal transducer and activator of transcription 3; assay: Inhibition of STAT3 in human MDA-MB-468 cells assessed as reduction in cyclin D1 expression at 50 uM by Western blotting; assay type: cell-based; procedure, shortened: as §3
MDA-MB-468 = assay: Induction of apoptosis in human MDA-MB-468 cells assessed as increase in caspase3/7 activity at 1-100 uM by fluorescence assay; assay type: functional, cell-based
[14] = biological target: T3, Signal transducer and activator of transcription 5B (Homo sapiens) (UniProt P51692); assay: Inhibition of STAT5b DNA binding activity in IL-6 stimulated human MDA-MB-468 cells at 50 uM by transcription factor ELISA; assay type: cell-based
T3 sequence (whole entry): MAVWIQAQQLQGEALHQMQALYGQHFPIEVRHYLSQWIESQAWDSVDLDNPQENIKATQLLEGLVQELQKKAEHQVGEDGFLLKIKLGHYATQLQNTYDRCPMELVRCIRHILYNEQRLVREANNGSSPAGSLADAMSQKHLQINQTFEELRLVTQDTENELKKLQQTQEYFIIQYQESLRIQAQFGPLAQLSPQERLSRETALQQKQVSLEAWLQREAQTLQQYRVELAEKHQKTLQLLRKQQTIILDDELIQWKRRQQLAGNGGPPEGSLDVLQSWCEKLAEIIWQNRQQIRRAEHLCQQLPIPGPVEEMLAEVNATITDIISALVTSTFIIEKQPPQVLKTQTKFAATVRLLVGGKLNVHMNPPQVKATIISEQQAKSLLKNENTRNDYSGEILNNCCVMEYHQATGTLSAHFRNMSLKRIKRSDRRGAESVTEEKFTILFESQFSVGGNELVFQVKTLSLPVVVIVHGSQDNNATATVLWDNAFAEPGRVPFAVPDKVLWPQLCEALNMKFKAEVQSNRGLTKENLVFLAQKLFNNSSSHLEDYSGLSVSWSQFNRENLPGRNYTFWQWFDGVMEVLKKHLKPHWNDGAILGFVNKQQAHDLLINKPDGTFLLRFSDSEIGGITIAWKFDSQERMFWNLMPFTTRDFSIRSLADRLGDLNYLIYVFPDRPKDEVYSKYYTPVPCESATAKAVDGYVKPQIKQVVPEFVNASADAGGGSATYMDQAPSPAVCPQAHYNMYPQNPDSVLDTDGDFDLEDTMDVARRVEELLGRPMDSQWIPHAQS

[15] = biological target: T1, Signal transducer and activator of transcription 3; assay: Inhibition of STAT3 in human MDA-MB-468 cells assessed as reduction in survivin expression at 20 uM by Western blotting; assay type: cell-based; procedure, shortened: as §3
SCC-3 = assay: Antitumor activity against human SCC-3 cells xenografted in BALB/cA-v/v nude mouse assessed as decrease in tumor volume at 160 mg/kg, po QD for 4 days measured on 4th day relative to control; assay type: functional; set-up: scale not given: the % may be the effect or the level left
Procedure, shortened: (§4)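 Human SCC-3 lymphoma cells implanted subcutaneously in nude mice. Compound given by oral gavage at 160 mg/kg once daily for 4 days. Tumour growth was assessed on day 4 against untreated controls, with significance taken at p < 0.05. Body weight and signs of toxicity were monitored over the same period.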

[16] = biological target: T4, Signal transducer and activator of transcription 5A (Homo sapiens) (UniProt P42229); assay: Inhibition of STAT5a DNA binding activity in IL-6 stimulated human MDA-MB-468 cells at 50 uM by transcription factor ELISA; assay type: cell-based
T4 sequence (whole entry): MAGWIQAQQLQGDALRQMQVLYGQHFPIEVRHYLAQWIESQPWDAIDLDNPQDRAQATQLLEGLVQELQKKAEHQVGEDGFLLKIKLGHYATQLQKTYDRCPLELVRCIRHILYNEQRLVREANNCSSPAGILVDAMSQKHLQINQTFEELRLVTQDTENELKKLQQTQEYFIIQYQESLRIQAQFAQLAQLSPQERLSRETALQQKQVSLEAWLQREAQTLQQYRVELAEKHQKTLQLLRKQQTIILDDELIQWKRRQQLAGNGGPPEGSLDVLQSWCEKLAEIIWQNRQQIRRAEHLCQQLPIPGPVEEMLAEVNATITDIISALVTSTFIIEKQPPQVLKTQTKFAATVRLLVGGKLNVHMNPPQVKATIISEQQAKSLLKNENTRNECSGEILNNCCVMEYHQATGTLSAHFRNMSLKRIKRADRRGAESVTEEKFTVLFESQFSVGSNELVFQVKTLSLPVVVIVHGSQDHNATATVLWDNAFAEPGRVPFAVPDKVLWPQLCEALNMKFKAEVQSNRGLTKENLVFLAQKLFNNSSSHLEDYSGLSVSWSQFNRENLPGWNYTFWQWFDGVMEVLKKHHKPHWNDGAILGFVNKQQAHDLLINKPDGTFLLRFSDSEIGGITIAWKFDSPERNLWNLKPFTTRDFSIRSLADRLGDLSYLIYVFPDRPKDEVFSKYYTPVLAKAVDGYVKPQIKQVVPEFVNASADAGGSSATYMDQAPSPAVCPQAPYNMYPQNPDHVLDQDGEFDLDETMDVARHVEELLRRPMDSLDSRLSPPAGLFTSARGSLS

Mus musculus [17] = species: Mus musculus; assay: Toxicity in BALB/cA-v/v nude mouse assessed as mortality; assay type: organism-based; settings: in vivo
[18] = biological target: T1, Signal transducer and activator of transcription 3; assay: Inhibition of STAT3 in human MDA-MB-468 cells assessed as reduction in survivin expression at 50 uM by Western blotting; assay type: cell-based; procedure, shortened: as §3
[19] = biological target: T1, Signal transducer and activator of transcription 3; assay: Inhibition of STAT3 in human MDA-MB-468 cells assessed as reduction in c-myc expression at 20 uM by Western blotting; assay type: cell-based; procedure, shortened: as §3
MDA-MB-453 = assay: Induction of apoptosis in human MDA-MB-453 cells assessed as increase in caspase3/7 activity at 1-100 uM by fluorescence assay; assay type: functional, cell-based
[20] = biological target: T1, Signal transducer and activator of transcription 3; assay: Inhibition of STAT3 in human MDA-MB-468 cells assessed as reduction in cyclin D1 expression at 10 uM by Western blotting; assay type: cell-based; procedure, shortened: as §3
Mus musculus [21] = species: Mus musculus; assay: Toxicity in BALB/cA-v/v nude mouse assessed as increase in body weight relative to control; assay type: organism-based; settings: in vivo; procedure, shortened: as §4

SMILES | inhibition [1] [%] | pIC50 [2] | inhibition [3] [%] | inhibition [4] [%] | other results
O=C(Nc1nnc(-c2ccco2)o1)c1cc(-c2cccnc2)nc2ccccc12 | 12 |  |  |  | 
O=C(Nc1nnc(-c2ccco2)o1)c1cc(Cl)nc2ccccc12 | 43 |  |  |  | 
O=C(Nc1nnc(-c2ccco2)o1)c1cc(-c2ccco2)nc2ccccc12 | 129 | 4.18 |  |  | 
O=C(Nc1nnc(-c2ccco2)o1)c1cc(-c2cccc3ccccc23)nc2ccccc12 | 121 | 4.26 | 70 | 14 | 
O=C(Nc1nnc(-c2ccc(Cl)cc2)o1)c1cc(-c2ccccc2)nc2ccccc12 | 115 | 4.21 |  |  | 
O=C(Nc1nnc(-c2ccoc2)o1)c1cc(-c2ccccc2)nc2ccccc12 | 103 | 4.14 | 55 | 8 | 
CCc1nnc(NC(=O)c2cc(-c3ccccc3)nc3ccccc23)o1 | 33 |  |  |  | 
O=C(Nc1nnc(-c2ccco2)s1)c1cc(-c2ccccc2)nc2ccccc12 | 26 |  |  |  | 
CCOC(=O)c1nnc(NC(=O)c2cc(-c3ccccc3)nc3ccccc23)o1 | 38 |  |  |  | 
O=C(Nc1nnc(-c2cccs2)o1)c1cc(-c2ccccc2)nc2ccccc12 | 86 | 4.12 | 56 | 36 | 
O=C(Nc1nnc(-c2ccco2)o1)c1cc(-c2ccccn2)nc2ccccc12 | 5 |  |  |  | 
O=C(Nc1nnc(-c2ccco2)o1)c1cc(-c2ccccc2)nc2ccccc12 | 99 | 4.13 | 62 | 9 | inhibition [5]: Active; concentration at 8 h [6]: > 260 µM; inhibition [7]: Active; inhibition [8]: Active; inhibition [9]: inactive; inhibition [10]: Active; inhibition [11]: Active; inhibition [12]: Active; inhibition [13]: Active; Activity (MDA-MB-468): Active; inhibition [14]: inactive; inhibition [15]: Active; Activity (SCC-3): 40%; inhibition [16]: inactive; Activity (Mus musculus [17]): Non-toxic; inhibition [18]: Active; inhibition [19]: Active; Activity (MDA-MB-453): inactive; inhibition [20]: Active; Activity (Mus musculus [21]): Non-toxic
O=C(Nc1nnc(-c2ccco2)o1)c1cc(N2CCCCC2)nc2ccccc12 | -7 |  |  |  | 
Cc1nnc(NC(=O)c2cc(-c3ccccc3)nc3ccccc23)o1 | 14 |  |  |  | 
O=C(Nc1nnc(-c2ccccc2Cl)o1)c1cc(-c2ccccc2)nc2ccccc12 | 5 |  |  |  | 
O=C(Nc1nnc(-c2ccco2)o1)c1cc(-c2cccs2)nc2ccccc12 | 91 | 4.20 | 56 | 18 | 
O=C(Nc1nnc(Cc2ccccc2)o1)c1cc(-c2ccccc2)nc2ccccc12 | 82 | 4.12 | 61 | 25 | 
O=C(Nc1nnc(-c2ccccc2)o1)c1cc(-c2ccccc2)nc2ccccc12 | 105 | 4.18 | 60 | 43 | 
O=C(Nc1nnc(-c2ccco2)o1)c1ccnc2ccccc12 | -5 |  | -4 | -2 | 
